According to ChEMBL document CHEMBL1147446, “Antagonists of human CCR5 receptor containing 4-(pyrazolyl)piperidine side chains. Part 3: SAR studies on the benzylpyrazole segment” (Bioorg Med Chem Lett, 2004):

Experiments:
[1] = system: HeLa; experiment: Antiviral activities in a cell culture HIV-1 infectivity inhibition assay using HeLa cells; type: functional; conditions: Homo sapiens
[2] = target: C-C chemokine receptor type 5 (Homo sapiens, UniProt P51681); experiment: Inhibitory concentration for displacement of [125I]-MIP-1 alpha from recombinant human CC chemokine receptor 5 (CCR5) expressed in CHO cell; type: cell-based
Outline: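 Competitive binding to CCR5 on CHO cell membranes, read as displacement of [125I]-labeled MIP-1α. IC50 values are means of triplicate determinations. Standard errors were normally <15% within an assay. Assay-to-assay variation was within ±2-fold, judged from a standard compound.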

[3] = system: HeLa; experiment: Antiviral activities in a cell culture HIV-1 infectivity inhibition assay using HeLa cells plus 50% normal human serum; type: functional

Sequence of C-C chemokine receptor type 5 (P51681 whole entry): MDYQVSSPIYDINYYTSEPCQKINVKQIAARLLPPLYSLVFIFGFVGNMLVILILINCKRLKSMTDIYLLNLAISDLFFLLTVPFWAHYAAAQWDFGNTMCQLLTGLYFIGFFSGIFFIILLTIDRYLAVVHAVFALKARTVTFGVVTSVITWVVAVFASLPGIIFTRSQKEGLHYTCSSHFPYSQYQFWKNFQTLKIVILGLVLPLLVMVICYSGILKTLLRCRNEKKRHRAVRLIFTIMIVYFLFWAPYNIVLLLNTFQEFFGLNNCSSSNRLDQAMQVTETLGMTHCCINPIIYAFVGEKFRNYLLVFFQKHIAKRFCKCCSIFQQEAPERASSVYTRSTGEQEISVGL

| SMILES | IC90 [1] [nM] | IC50 [2] [nM] | IC90 [3] [nM] |
| --- | --- | --- | --- |
| CCn1nc(Cc2ccc(Oc3ccccc3)cc2)cc1C1CCN(C[C@H]2CN([C@@H](C(=O)O)C(C)C)C[C@@H]2c2cccc(F)c2)CC1 | 11 | 0.6 | > 300 |
| CC[C@H](C)[C@H](C(=O)O)N1C[C@H](CN2CCC(c3cc(Cc4cccc(OC)c4)nn3CC)CC2)[C@@H](c2cccc(F)c2)C1 | < 0.14 | 1.2 | 100 |
| CC[C@@H](C)[C@H](C(=O)O)N1C[C@H](CN2CCC(c3cc(Cc4cccc(CN)c4)nn3CC)CC2)[C@@H](c2cccc(F)c2)C1 | 3.7 | 2.7 | 33 |
| CCn1nc(Cc2ccc(Cl)cc2)cc1C1CCN(C[C@H]2CN([C@@H](C(=O)O)C(C)C)C[C@@H]2c2cccc(F)c2)CC1 | 3.7 | 1.3 | 300 |
| CC[C@@H](C)[C@H](C(=O)O)N1C[C@H](CN2CCC(c3cc(Cc4ccc(-c5ccccc5)cc4)nn3CC)CC2)[C@@H](c2cccc(F)c2)C1 | 1.2 | 0.5 | 300 |
| CCn1nc(Cc2ccc(S(=O)(=O)c3ccccc3)cc2)cc1C1CCN(C[C@H]2CN([C@@H](C(=O)O)C(C)(C)C)C[C@@H]2c2cccc(F)c2)CC1 | < 0.14 | 1.1 | 3.7 |
| CC[C@@H](C)[C@H](C(=O)O)N1C[C@H](CN2CCC(c3cc(Cc4ccc(OC(F)(F)F)cc4)nn3CC)CC2)[C@@H](c2cccc(F)c2)C1 | 1.2 | 0.6 | 100 |
| CCn1nc(Cc2ccc(F)cc2)cc1C1CCN(C[C@H]2CN([C@@H](C(=O)O)C3CCCCC3)C[C@@H]2c2cccc(F)c2)CC1 | 33 | 1.1 |  |
| CC[C@@H](C)[C@H](C(=O)O)N1C[C@H](CN2CCC(c3cc(Cc4ccc5ccccc5c4)nn3CC)CC2)[C@@H](c2cccc(F)c2)C1 | < 0.14 | 0.2 | 300 |
| CC[C@@H](C)[C@H](C(=O)O)N1C[C@H](CN2CCC(c3cc(Cc4ccc(O)cc4)nn3CC)CC2)[C@@H](c2cccc(F)c2)C1 | < 0.14 | 0.6 | 11 |
| CCn1nc(Cc2ccc(C(C)C)cc2)cc1C1CCN(C[C@H]2CN([C@@H](C(=O)O)C(C)(C)C)C[C@@H]2c2cccc(F)c2)CC1 | 0.4 | 0.6 | 33 |
| CCn1nc(Cc2ccc(OC)c(C#N)c2)cc1C1CCN(C[C@H]2CN([C@@H](C(=O)O)C(C)(C)C)C[C@@H]2c2cccc(F)c2)CC1 | < 0.14 | 0.9 | 33 |
| CCOc1ccc(Cc2cc(C3CCN(C[C@H]4CN([C@@H](C(=O)O)C(C)(C)C)C[C@@H]4c4cccc(F)c4)CC3)n(CC)n2)cc1F | < 0.14 | 0.7 | 11 |
| CCn1nc(Cc2cc(F)cc(F)c2)cc1C1CCN(C[C@H]2CN([C@@H](C(=O)O)C3CCCCC3)C[C@@H]2c2cccc(F)c2)CC1 | < 0.14 | 0.9 | 11 |
| CCn1nc(Cc2ccc(OC(F)F)cc2)cc1C1CCN(C[C@H]2CN([C@@H](C(=O)O)C(C)(C)C)C[C@@H]2c2cccc(F)c2)CC1 | < 0.14 | 0.5 | 11 |
| CCn1nc(Cc2ccccc2)cc1C1CCN(C[C@H]2CN([C@@H](C(=O)O)C3CCCCC3)C[C@@H]2c2cccc(F)c2)CC1 |  |  | 100 |
| CCn1nc(Cc2ccc(OC(F)(F)F)cc2)cc1C1CCN(C[C@H]2CN([C@@H](C(=O)O)C(C)C)C[C@@H]2c2cccc(F)c2)CC1 | 3.7 | 0.8 | 300 |
| CC[C@@H](C)[C@H](C(=O)O)N1C[C@H](CN2CCC(c3cc(Cc4ccc(OC5CC5)cc4)nn3CC)CC2)[C@@H](c2cccc(F)c2)C1 | < 0.14 | 0.3 | 33 |
| CC[C@H](C)[C@H](C(=O)O)N1C[C@H](CN2CCC(c3cc(CC4CCCCC4)nn3CC)CC2)[C@@H](c2cccc(F)c2)C1 | 1.2 | 1.2 | 300 |
| CCn1nc(Cc2cccc(C#N)c2)cc1C1CCN(C[C@H]2CN([C@@H](C(=O)O)C(C)C)C[C@@H]2c2cccc(F)c2)CC1 | 3.7 | 1.7 | 100 |
